Assay outcomes as filed in PubChem.
A selection: hits, their analogues and other compounds. The true share with any hit is near 3.5%.
MrgX1 ag = agonists of human MrgX1 receptor | AID 588627 | MrgX1-HEK293 cells, Fluo-4 calcium fluorescence, agonist mode; stronger effect = higher value | B-score at 10 µM | 310,000 tested, 0.44% active | Q96LB2;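 active = calcium response B-score plate-corrected fluorescence ratio at least 3 library SD, with starting fluorescence B-score inside 5 SD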
Target sequence (Q96LB2 whole entry, looked up): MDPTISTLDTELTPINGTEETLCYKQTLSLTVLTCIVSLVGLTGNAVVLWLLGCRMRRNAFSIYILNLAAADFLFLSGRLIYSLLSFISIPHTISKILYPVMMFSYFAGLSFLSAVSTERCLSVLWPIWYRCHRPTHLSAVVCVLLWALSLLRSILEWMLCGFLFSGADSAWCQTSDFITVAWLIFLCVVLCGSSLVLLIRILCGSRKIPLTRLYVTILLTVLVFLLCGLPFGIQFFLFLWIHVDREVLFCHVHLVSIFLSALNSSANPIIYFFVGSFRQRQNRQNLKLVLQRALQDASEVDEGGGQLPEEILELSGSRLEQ
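Test system: HEK293 cells stably expressing human MrgX1 receptor; Input: fifteen thousand cells per well; Dosing: compound delivered in addition one of three; Schedule: overnight seeding, then 1 h dark dye loading; Technique: Fluo-4 NW calcium fluorescence; Measure: B-scored fluorescence response ratio; Controls: positive and negative controls per plate.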
MrgX1 antagonist = human MrgX1 receptor antagonism, primary screen. AID 588676. 310,000 tested, 1.3% active. MRGX1-HEK293 calcium flux, Fluo-4, BAM8-22 antagonism; stronger effect = lower value. Q96LB2. B-score at 10 µM;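 active = calcium-response B-score plate-corrected more than 3 library SD below zero, starting fluorescence within 5 deviations, no agonist response on first addition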;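 also: peak minus trough fluorescence over baseline after final BAM8-22 challenge near maximal dose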
RGS4 inh = inhibitors of human RGS4 | 310,000 tested, 0.45% active | P49798 | B-score at 10 µM | AID 463165 | HEK293 M3R/RGS4 inducible, Fluo-4 calcium flux; stronger effect = higher value; triggered by carbachol at its EC20;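 active = B-score, a plate-corrected calcium signal, over three deviations above library mean, with baseline fluorescence within five deviations of library mean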;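 also: RGS4 expression induced by doxycycline in cells with stable M3 receptor; B-score is computed from the integrated fluorescence ratio over baseline after carbachol; higher B-score means a larger calcium signal and so more RGS4 inhibition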
Target sequence (P49798 whole entry, looked up): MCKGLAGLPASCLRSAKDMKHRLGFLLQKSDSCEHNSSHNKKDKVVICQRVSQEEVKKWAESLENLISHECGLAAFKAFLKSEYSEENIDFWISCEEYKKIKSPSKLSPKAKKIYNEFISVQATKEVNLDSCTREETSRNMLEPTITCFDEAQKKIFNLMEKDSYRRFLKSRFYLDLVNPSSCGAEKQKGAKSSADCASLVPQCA
RGS4 act = RGS4 potentiation or activation; 310,000 tested, 0.92% active; HEK293 M3R/inducible RGS4, carbachol calcium flux Fluo4; stronger effect = lower value; B-score at 10 µM; AID 463111;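 active = B-score of the integrated calcium signal more than 4 SD below the library mean, with starting fluorescence not abnormally high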;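 also: negative B-score means reduced calcium response which marks RGS4 activation or potentiation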
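Assay system: Inducible-RGS4 HEK293 cells carrying M3 receptor | Schedule: Compound preincubation 20 min at room temperature before agonist | Signal: Kinetic calcium fluorescence imaging with Fluo4-AM dye, 2 µM | Read-out basis: B score from integrated fluorescence ratio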
MrgX1 allo act = human MrgX1 positive allosteric modulation, primary screen; 310,000 tested, 0.63% active; B-score at 10 µM; AID 588675; Q96LB2; MrgX1-HEK293, Fluo-4 calcium flux, FDSS; stronger effect = higher value;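 active = plate-corrected calcium response at least 3 library SD above typical, normal starting fluorescence, not activating the receptor alone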;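 also: compound read alongside a low EC10 to EC30 dose of BAM8-22 agonist; peak minus trough fluorescence over baseline measured at the second addition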
MrgX1 ant reconf = reconfirmed antagonist of human MrgX1 receptor signaling | shares compounds with MrgX1 antagonist | MrgX1-HEK293, BAM8-22 calcium flux, Fluo-4; stronger effect = lower value | remaining BAM8-22 calcium response % of control (stronger effect = lower value), % at 10 µM | 2,300 tested, 19% active;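 active = remaining agonist calcium response no higher than 100% minus 3 SD of agonist-only control wells, with starting fluorescence near control levels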;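 also: agonist BAM8-22 given at a near maximal EC90 to ECmax level; peak minus minimum fluorescence divided by baseline after agonist addition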
HEK293 Ca flux = counter-screen for MrgX1 antagonists: effect in parental HEK293 cells. shares compounds with MrgX1 antagonist. Fluo-4 calcium fluorescence, FDSS. fluorescence ratio F(max-min)/F0 at 10 µM. 4,000 tested, 2% active. AID 624111;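 active = duplicate-averaged calcium fluorescence ratio at least three times the standard deviation of buffer wells, a nonspecific response in parental cells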
HEK293 Ca counter = activity in parental HEK293 cells without MrgX1. shares compounds with MrgX1 antagonist. parental HEK293 calcium flux, Fluo-4 fluorescence ratio; stronger effect = higher value. 4,000 tested, 0.4% active. fluorescence ratio F(max-min)/F0 at 10 µM;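 active = calcium fluorescence ratio, averaged over duplicates, at least 3 SD of the buffer-well ratio, meaning a nonspecific response in receptor-free cells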;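 also: untransfected parental HEK293 lacking MrgX1 used as counterscreen for MrgX1 allosteric activators; fluorescence change taken during the second addition on a kinetic imager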
HEK293 Ca cntr2 = counter-screen for MrgX1 activators: effect in parental HEK293 cells; Fluo-4 calcium fluorescence (FDSS); stronger effect = higher value; fluorescence ratio F(max-min)/F0 at 10 µM; shares compounds with MrgX1 antagonist; AID 624115; 4,000 tested, 8.7% active;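 active = calcium fluorescence ratio at least three times the spread of buffer wells, meaning a non-specific response in parental cells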
A number is an active result; i = inactive; nt = no result shown.

SMILES	MrgX1 ag	MrgX1 antagonist	RGS4 inh	RGS4 act	MrgX1 allo act	MrgX1 ant reconf	HEK293 Ca flux	HEK293 Ca counter	HEK293 Ca cntr2
Cc1ccc(S(=O)(=O)N2CCN(CC(O)c3ccccc3)CC2)cc1C (centres undefined)	i	-4.96	i	i	i	i	i	i	i
COc1ccc(/C=C2\SC(=O)N=C2N)cc1	i	i	i	i	i	nt	nt	nt	nt
COc1ccc(NC(=O)CNS(=O)(=O)c2cccc3nonc23)c(OC)c1	i	-5.7	i	i	i	i	i	i	i
CCOC(=O)NC(=O)CSc1nc2ccc([N+](=O)[O-])cc2[nH]1	i	i	i	i	i	nt	nt	nt	nt
CCc1c(C)c2c(C)nn(-c3ccccc3)c2[nH]c1=O	i	-4.6	i	i	i	85%	i	i	i
COc1ccc(N=Cc2oc3ccc4ccccc4c3c2O)cc1	i	-5.1	i	i	i	51%	i	i	i
CCC(=O)Nc1c(C(=O)N2CCN(c3ccccn3)CC2)cnn1-c1ccc(C)cc1	i	-7.5	i	i	i	i	i	i	i
Cc1nc2ncnn2c(C)c1Cc1ccc(Cl)cc1	i	i	i	i	i	nt	nt	nt	nt
Cc1ccc(C(=O)c2cc3c(cc2N)OCCO3)cc1	i	i	i	i	i	nt	nt	nt	nt
CC(=O)c1ccc(-n2c(CCC(=O)O)ccc2-c2cccs2)cc1	i	i	i	i	i	nt	nt	nt	nt
Nc1nc2n(n1)C(c1ccco1)CC(c1ccc(Cl)cc1)N2 (centres undefined)	i	-6.33	i	i	i	i	i	i	i
O=C(NCCc1ccco1)C(=O)NCC1CCCN1S(=O)(=O)c1ccccc1 (centres undefined)	i	-5.1	i	-7.3	i	i	i	i	i
CC(C)NC(=O)c1sc2nc(-c3cccs3)cc(-c3cccs3)c2c1N	i	-9	i	i	i	i	i	i	i
Cc1ccc(-c2nc(CSc3nc4ccccc4c(=O)n3CCO)cs2)cc1	i	i	i	i	i	nt	nt	nt	nt
Cc1cc2c(cc1S(=O)(=O)N(C)c1ccccc1)n(C)c(=O)n2C	i	i	i	i	i	nt	nt	nt	nt
CCN1CCCC1CNC(=O)c1cc(NC(C)=O)c(N(C)C)cc1OC (centres undefined)	i	-6.5	i	i	i	i	i	i	i
Cc1ccc(Cl)cc1NC(=O)c1cccc(OC(F)F)c1	i	-4.7	i	i	i	i	i	i	i
CC(=O)Nc1ccc(S(=O)(=O)NCCC(=O)NNC(=O)c2ccncc2)cc1	i	i	i	i	i	nt	nt	nt	nt
c1ccc2nc3ccccc3nc2c1	i	i	i	i	i	nt	nt	nt	nt
CC1(C)CC(=O)C2=C(C1)N(c1ccc(F)cc1)C(=O)CC2c1ccsc1 (centres undefined)	i	-5.06	i	i	i	i	i	i	i
COc1cc2cc3c(N)c(C(=O)Nc4sc(C)c(C)c4C#N)sc3nc2cc1OC	i	-6.2	i	i	i	74%	i	i	i
CCOC(=O)c1cnn(-c2ccc(C)cc2)c1N	i	-4.7	i	i	i	i	i	i	i
Cc1ccc(C(C)NC(=O)c2cc(C)oc2C)cc1 (centres undefined)	i	i	i	i	i	nt	nt	nt	nt
O=C(Cc1cccs1)NCc1ccc2c(c1)OCO2	i	-8	i	i	i	i	i	i	i
COCCCn1c(SCc2ccc(OC)cc2)nc2cc(OC)c(OC)cc2c1=N	i	i	i	i	i	nt	nt	nt	nt
SMILES	MrgX1 ag	MrgX1 antagonist	RGS4 inh	RGS4 act	MrgX1 allo act	MrgX1 ant reconf	HEK293 Ca flux	HEK293 Ca counter	HEK293 Ca cntr2
Cn1cc(Cl)c(/C(N)=N/OC(=O)c2ccccc2C(F)(F)F)n1	i	i	i	i	i	nt	nt	nt	nt
COC(=O)c1c(C)oc(C)c(C(=O)OC)c1=O	i	-7	i	i	i	i	i	i	i
CCOc1ccccc1N1CCN(C(=O)c2cc(-c3cccnc3)nc3c(Cl)cccc23)CC1	i	-5.8	i	i	i	i	0.42	i	i
COc1ccc2oc(C(=O)OCC(=O)NCc3ccco3)c(C)c2c1	i	-6.4	i	i	i	i	i	i	i
CC(C)c1ccc(-c2nc(N3CCCC3)nc3n[nH]c(N)c23)cc1	i	-5.4	i	i	i	i	i	i	i
CCn1c2ccccc2c2cc(/C=N/n3cn[nH]c3=S)ccc21	i	i	i	i	i	nt	nt	nt	nt
Cc1ccccc1-c1nnn(CC(=O)N2CCN(S(=O)(=O)c3ccc(Cl)cc3)CC2)n1	i	i	i	i	i	nt	nt	nt	nt
CCOC(=O)CN1CC23C=CC(O2)C(C(=O)NC2CCCCCC2)C3C1=O (centres undefined)	i	i	i	i	i	nt	nt	nt	nt
CC(C)c1ccccc1OCCCCCNCCO	i	i	i	i	i	nt	nt	nt	nt
Cc1nc(-c2ccc(S(=O)(=O)Nc3cc(F)ccc3F)cc2)co1	i	i	i	i	i	nt	nt	nt	nt
CS(=O)(=O)N(CC(=O)Nc1cccc([N+](=O)[O-])c1)c1ccccc1	i	i	i	i	i	nt	nt	nt	nt
CCC(C)(C(=O)NC1CCCC1)N(C(=O)c1ccccn1)c1ccccc1 (centres undefined)	i	-8	i	i	i	i	i	i	i
Cc1c(O)ccc2c(CC(=O)N[C@@H](Cc3ccccc3)C(=O)O)cc(=O)oc12	i	-4.9	i	i	i	84%	i	i	i
FC(F)C(F)(F)c1cc(-c2ccc(Cl)cc2)n[nH]1	i	-6.7	i	i	i	i	i	i	i
NC(=O)C1CCN(c2ncnc3c2c(-c2ccccc2)cn3-c2ccccc2)CC1	i	-5.2	i	i	i	i	i	i	i
Cc1cc(/C=N/O)c(C)n1-c1cccc(Cl)c1	i	i	i	i	i	nt	nt	nt	nt
Cc1oc(C)c(C(=O)O)c1C(=O)O	i	i	i	i	i	nt	nt	nt	nt
O=C(O)CCN1C(=O)NC2(CCCC2)C1=O	i	-7.3	i	i	i	i	i	i	i
CC1(C)Oc2ccc3ccc(=O)oc3c2/C(=C/Nc2ccccc2)C1=O	i	i	i	i	i	nt	nt	nt	nt
Nc1nc(CN2CCCCCC2)nc(Nc2ccccc2)n1	i	i	i	i	i	nt	nt	nt	nt
CCCCC(=O)Nc1ccc2c(c1)nc(CCNC(=O)c1ccco1)n2C	i	i	i	i	i	nt	nt	nt	nt
CC(=O)Nc1ccc(Br)c2ccccc12	i	i	i	i	i	nt	nt	nt	nt
